Test results taken from ChEMBL document CHEMBL1151972, “Cytotoxic asterosaponins capable of promoting polymerization of tubulin from the starfish Culcita novaeguineae” (J Nat Prod, 2009).

What was measured:
Tubulin (Sus scrofa) [1] = biological target: T1, Tubulin (Sus scrofa) (UniProt P02554+P02550); assay: Induction of pig brain tubulin polymerization assessed as end point promote coefficient at 11.7 uM by first high-throughput screening end-point assay
Outline: (§1)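 Tubulin prepared from pig brain; first high-throughput screening step. Polymerization followed by turbidity, end-point reading of the absorbance change at 350 nm, expressed as Pe (percent end-point promote coefficient). Samples above 20% Pe counted as active. Three independent experiments, eight replicate wells each.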

Tubulin (Sus scrofa) [2] = biological target: T1, Tubulin (Sus scrofa); assay: Induction of pig brain tubulin polymerization assessed as kinetic promote coefficient at 11.7 uM by first high-throughput screening end-point assay
Bel-7402 = assay: Cytotoxicity against human Bel7402 cells after 72 hrs by SRB assay; format: functional, cell-based; conditions: Bel-7402, 72 h
Outline: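 Human hepatoma BEL7402 cells; sulforhodamine B protein-staining assay after 72 h exposure. Dose-response curves plotted. IC50 = concentration giving 50% reduction in absorbance relative to control cells. Three independent experiments, each concentration in three replicate wells.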

K562 = assay: Cytotoxicity against human K562 cells after 72 hrs by MTT assay; format: functional, cell-based; conditions: K562, 72 h
Outline: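 Human leukemia K-562 cells; MTT colorimetric viability assay after 72 h exposure. IC50 read from dose-response curves as the concentration giving 50% lower absorbance than control cells. Mean of three independent experiments, triplicate wells per concentration.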

Tubulin (Sus scrofa) [3] = biological target: T1, Tubulin (Sus scrofa); assay: Induction of pig brain tubulin polymerization assessed as end point promote coefficient at 9.3 uM by first high-throughput screening end-point assay; outline: as §1
Tubulin (Sus scrofa) [4] = biological target: T1, Tubulin (Sus scrofa); assay: Induction of pig brain tubulin polymerization assessed as kinetic promote coefficient at 9.3 uM by first high-throughput screening end-point assay
Tubulin (Sus scrofa) [5] = biological target: T1, Tubulin (Sus scrofa); assay: Induction of pig brain tubulin polymerization assessed as end point promote coefficient at 8.9 uM by first high-throughput screening end-point assay; outline: as §1
Tubulin (Sus scrofa) [6] = biological target: T1, Tubulin (Sus scrofa); assay: Induction of pig brain tubulin polymerization assessed as kinetic promote coefficient at 8.9 uM by first high-throughput screening end-point assay

T1 sequence (P02550 whole entry, looked up): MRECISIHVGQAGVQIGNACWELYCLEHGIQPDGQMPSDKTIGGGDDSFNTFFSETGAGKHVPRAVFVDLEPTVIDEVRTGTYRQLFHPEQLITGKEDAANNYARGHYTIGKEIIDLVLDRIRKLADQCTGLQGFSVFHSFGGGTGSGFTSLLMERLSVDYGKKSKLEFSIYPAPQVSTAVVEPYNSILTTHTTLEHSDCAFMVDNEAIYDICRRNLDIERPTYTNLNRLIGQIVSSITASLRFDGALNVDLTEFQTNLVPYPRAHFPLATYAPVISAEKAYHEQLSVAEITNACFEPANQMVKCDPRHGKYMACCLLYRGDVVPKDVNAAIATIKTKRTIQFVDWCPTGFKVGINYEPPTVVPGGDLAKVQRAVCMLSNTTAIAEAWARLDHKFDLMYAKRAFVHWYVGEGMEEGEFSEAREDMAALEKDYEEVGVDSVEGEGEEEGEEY
T1 sequence (P02554 whole entry, looked up): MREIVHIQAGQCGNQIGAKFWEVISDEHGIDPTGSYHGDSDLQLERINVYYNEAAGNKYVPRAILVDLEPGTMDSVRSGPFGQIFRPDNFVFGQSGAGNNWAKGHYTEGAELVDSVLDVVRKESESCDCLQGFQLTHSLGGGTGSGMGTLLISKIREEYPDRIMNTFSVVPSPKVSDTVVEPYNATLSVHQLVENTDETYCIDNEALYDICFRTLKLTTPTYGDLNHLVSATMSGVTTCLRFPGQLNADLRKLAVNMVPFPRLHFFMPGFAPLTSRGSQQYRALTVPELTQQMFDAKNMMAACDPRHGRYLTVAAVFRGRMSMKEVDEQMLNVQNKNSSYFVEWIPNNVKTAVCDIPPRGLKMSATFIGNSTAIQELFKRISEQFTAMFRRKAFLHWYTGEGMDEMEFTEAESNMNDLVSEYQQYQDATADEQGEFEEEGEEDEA

| Compound | Activity (Tubulin (Sus scrofa) [1]) [%] | Activity (Tubulin (Sus scrofa) [2]) [%] | IC50 (Bel-7402) [nM] | IC50 (K562) [nM] | Activity (Tubulin (Sus scrofa) [3]) [%] | Activity (Tubulin (Sus scrofa) [4]) [%] | Activity (Tubulin (Sus scrofa) [5]) [%] | Activity (Tubulin (Sus scrofa) [6]) [%] |
| --- | --- | --- | --- | --- | --- | --- | --- | --- |
| CC(=O)O[C@H]1C(=O)[C@@]2(C)[C@H]([C@H](OC(=O)c3ccccc3)[C@]3(O)C[C@H](OC(=O)[C@H](O)[C@@H](NC(=O)c4ccccc4)c4ccccc4)C(C)=C1C3(C)C)[C@]1(OC(C)=O)CO[C@@H]1C[C@@H]2O | 32 | 100 |  |  |  |  |  |  |
| CC[C@@]1(O)C(=O)OCc2c1cc1n(c2=O)Cc2cc3cc(O)ccc3nc2-1 [HYDROXYCAMPTOTHECIN] |  |  | 400 | 180 |  |  |  |  |
| CO[C@@H]1[C@@H](O)[C@H](O[C@H]2[C@H](O[C@@H]3[C@@H](O)[C@H](O[C@H]4C[C@@H]5C(=CC[C@]6(C)[C@@H]([C@H](C)CC[C@H](OS(=O)(=O)O)C(C)C)CC[C@@H]56)[C@@]5(C)CC[C@H](OS(=O)(=O)O)C[C@H]45)O[C@H](CO)[C@H]3O)OC[C@@H](O)[C@@H]2O)O[C@H](C)[C@H]1O [NOVAEGUINOSIDE C] |  |  | 700 | 1300 | 42 | 149 |  |  |
| CO[C@@H]1[C@@H](O)[C@H](O[C@H]2[C@H](O[C@@H]3[C@@H](O)[C@H](O[C@H]4C[C@@H]5C(=CC[C@]6(C)[C@@H]([C@H](C)/C=C/[C@@H](C)[C@@H](C)C(=O)NCCS(=O)(=O)O)CC[C@@H]56)[C@@]5(C)CC[C@H](OS(=O)(=O)O)C[C@H]45)O[C@H](CO)[C@H]3O)OC[C@@H](O)[C@@H]2O)O[C@H](C)[C@H]1O [NOVAEGUINOSIDE D] |  |  | 4100 | 4600 |  |  | 23 | 85 |
